Measurements: ChEMBL document CHEMBL1124963, “Antifolate and antibacterial activities of 5-substituted 2,4-diaminoquinazolines” (J Med Chem, 1990)

Assays:
[1] = Dissociation constant was determined using UV method; type: physicochemical
Procedure, shortened: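 UV spectrophotometric method. Aqueous stock of compound in distilled water, diluted into 0.01 M NaOH (pH ~12) and 0.001 M HCl (pH ~3) to pick an analytical wavelength from the difference spectrum. Five to seven KH2PO4/borax buffers bracketing the estimated pKa, pH measured at 25 °C. Absorbance read in a 1.0-cm cell at 25.0 °C against buffer. Separate values averaged with SD to give the concentration pKa.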

Escherichia coli = assay: Antibacterial activity (10 e-6 log (1/MIC) towards Escherichia coli; type: functional
Procedure, shortened: (§1)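 Two-fold serial dilution: each compound prepared as a series of solutions differing by a factor of two, each added to a fixed amount of previously prepared test culture, incubated at 37 °C overnight.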

[2] = Partition coefficient (logP); type: physicochemical; settings: octanol/water
Staphylococcus aureus = assay: Antibacterial activity (10 e-6 log (1/MIC) towards Staphylococcus aureus; type: functional; procedure, shortened: as §1
[3] = Acute toxicity determined in mice by an LD50 test when administered intraperitoneally; type: organism-based; settings: mouse, in vivo, ip
[4] = Acute toxicity determined in mice by an LD50 test when administered perorally; type: organism-based; settings: mouse, in vivo, po
[5] = Acute toxicity determined in mice by an LD50 test when administered peritoneally; type: organism-based; settings: mouse, in vivo, ip

Row | Structure (SMILES) | Log 1/MIC (Escherichia coli) | logP [2] | Log 1/MIC (Staphylococcus aureus) | pKa [1] | LD50 [3] | LD50 [4] | LD50 [5]
1 | COC(=O)c1cccc2nc(N)nc(N)c12 | -0.1 | – | -0.6 | – | 68 mg/kg | – | –
2 | Nc1nc(N)c2c(S(=O)(=O)c3ccccc3)cccc2n1 | <-0.5 | 2.14 | <-0.5 | – | – | – | –
3 | Nc1nc(N)c2c(Br)cccc2n1 | 2.2 | 1.91 | 1.5 | – | – | 271 mg/kg | –
4 | Nc1nc(N)c2c(O)cccc2n1 | <-0.7 | – | -0.7 | – | – | – | –
5 | Cc1cccc2nc(N)nc(N)c12 | 1.7 | 1.26 | 0.5 | 8.19 | ~100 mg/kg | – | –
6 | Nc1nc(N)c2c(CCc3ccccc3)cccc2n1 | 1.3 | – | 1.3 | – | – | – | –
7 | NC(=O)c1cccc2nc(N)nc(N)c12 | -0.6 | -0.33 | <-0.7 | 7.22 | – | – | –
8 | Nc1nc(N)c2ccccc2n1 | 0.7 | 1.01 | 1.3 | 8.08 | – | – | –
9 | CSc1cccc2nc(N)nc(N)c12 | 2.2 | 1.81 | 0 | – | – | – | –
10 | Nc1nc(N)c2c(N)cccc2n1 | 0.3 | 0.3 | <0.2 | – | – | – | –
11 | CCCOc1cccc2nc(N)nc(N)c12 | 1.1 | 2.26 | 0.2 | – | – | – | –
12 | Nc1ncnc2ccccc12 [4-AMINOQUINAZOLINE] | – | – | – | – | 205 mg/kg | – | 584 mg/kg
13 | Nc1nc(N)c2c(F)cccc2n1 | 1.7 | 1.19 | 1.4 | 7.44 | 100 mg/kg | 489 mg/kg | –
14 | Nc1nc(N)c2c(I)cccc2n1 | 1.7 | 2.12 | 0.4 | – | – | ~500 mg/kg | –
15 | Nc1nc(N)c2c(Cl)cccc2n1 | 2.1 | 1.72 | 1.2 | 7.22 | 100 mg/kg | – | –
16 | CCOc1cccc2nc(N)nc(N)c12 | 1.7 | 1.69 | 0.2 | – | ~100 mg/kg | – | –
17 | CCCSc1cccc2nc(N)nc(N)c12 | – | 2.85 | – | – | – | – | –
18 | Nc1nc(N)c2c(Oc3ccccc3)cccc2n1 | 0.2 | 2.78 | 0 | – | – | – | –
19 | COc1cccc2nc(N)nc(N)c12 | 2.1 | 1.18 | 1 | 8.32 | 137 mg/kg | ~500 mg/kg | –
20 | Nc1nc(N)c2c(N3CCOCC3)cccc2n1 | -0.6 | 1.11 | -0.6 | – | – | – | –
21 | CCCCCCOc1cccc2nc(N)nc(N)c12 | 0 | – | 1.1 | – | – | – | –
22 | CC(C)Oc1cccc2nc(N)nc(N)c12 | 0.8 | 2.05 | -0.1 | – | – | – | –

Continued, in another order:

Row | Log 1/MIC (Escherichia coli) | logP [2] | Log 1/MIC (Staphylococcus aureus) | Structure (SMILES) | pKa [1] | LD50 [3] | LD50 [4] | LD50 [5]
23 | 2 | 2.27 | -0.1 | CCSc1cccc2nc(N)nc(N)c12 | 7.87 | – | – | –
24 | -0.4 | 1.65 | -0.5 | CN(C)c1cccc2nc(N)nc(N)c12 | – | – | – | –
25 | 0.8 | 2.82 | 1 | Nc1nc(N)c2c(OCc3ccccc3)cccc2n1 | – | – | – | –
26 | <-0.6 | 0.83 | <-0.6 | CCCNC(=O)c1cccc2nc(N)nc(N)c12 | – | – | – | –
27 | <-0.6 | 0.63 | <-0.6 | CS(=O)(=O)c1cccc2nc(N)nc(N)c12 | – | – | – | –
28 | 0.6 | 2.81 | 0.4 | CCCCOc1cccc2nc(N)nc(N)c12 | – | – | – | –
29 | < -0.6 | – | < -0.6 | Nc1nc(N)c2c(Sc3ccccc3)cccc2n1 | – | – | – | –
30 | – | 2.66 | – | Nc1nc(N)c2c(N3CCCCC3)cccc2n1 | – | – | – | –
31 | <0.5 | 1.19 | 0 | Nc1nc(N)c2c([N+](=O)[O-])cccc2n1 | 6.24 | – | – | –
32 | 2.6 | 1.69 | 0.6 | CCc1cccc2nc(N)nc(N)c12 | – | – | – | –
